Several values for one entry are separate records, joined by “and”; a condition that tells them apart may be missing. Equal entries are not always repeated.
Legend:
Cavia porcellus [1] = species: Cavia porcellus; assay: In vitro antagonism of 8 nM of peptidoleukotriene (LTE4) induced contraction of guinea pig tracheal spirals at 100 X E-7M concentration; type: functional, Trachea
Outline: (§1)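 Guinea pig tracheal spirals held at 37 °C in modified Krebs' (mM: NaCl 119, KCl 4.6, CaCl2 1.8, MgCl2 0.5, NaHCO3 24.9, NaH2PO4 1.0, glucose 11.1) plus indomethacin 5 μM, resting tension 2 g, isometric recording. After reproducible 8 nM LTE4 responses, compound added for 10 min, then rechallenged. % inhibition is adjusted for the paired vehicle tissue. At least four spirals, paired t test.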

Cavia porcellus [2] = species: Cavia porcellus; assay: In vitro antagonism of 8 nM of peptidoleukotriene (LTE4) induced contraction of guinea pig tracheal spirals at 33 X E-7M concentration; type: functional, Trachea; outline: as §1
[3] = molecular target: T1, Cysteinyl leukotriene receptor 1 (Cavia porcellus) (UniProt Q2NNR5); assay: Dissociation constant KB = [antagonist]/(dose ratio -1).KB determined in guinea pig tracheal spirals with LTE4 as agonist; type: functional, tissue-based; conditions: Trachea
T1 sequence (whole entry): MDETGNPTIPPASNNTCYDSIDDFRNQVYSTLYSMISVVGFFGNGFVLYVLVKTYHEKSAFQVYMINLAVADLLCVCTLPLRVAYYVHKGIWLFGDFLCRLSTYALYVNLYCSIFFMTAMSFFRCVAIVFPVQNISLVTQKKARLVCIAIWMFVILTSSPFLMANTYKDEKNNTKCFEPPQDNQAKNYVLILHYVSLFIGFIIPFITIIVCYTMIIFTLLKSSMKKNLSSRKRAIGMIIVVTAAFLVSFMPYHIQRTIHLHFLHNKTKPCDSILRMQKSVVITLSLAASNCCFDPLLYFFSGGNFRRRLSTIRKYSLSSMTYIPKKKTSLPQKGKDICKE
Outline: (§2)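 Isolated guinea pig tracheal strips in Krebs' buffer with indomethacin (5 μM), 37 °C, 95% O2/5% CO2, resting tension 2 g. Carbachol (30 μM) sets the maximum. Antagonist incubated 30 min, then cumulative LTE4 concentration–response curves in log increments, one curve per tissue. EC50 by linear regression, paired vehicle controls. KB = [antagonist]/(DR − 1) (Furchgott).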

Cavia porcellus [4] = species: Cavia porcellus; assay: In vitro antagonism of 8 nM of peptidoleukotriene (LTE4) induced contraction of guinea pig tracheal spirals at 10 X E-7M concentration; type: functional, Trachea; outline: as §1
Cavia porcellus [5] = species: Cavia porcellus; assay: In vitro antagonism of 8 nM of peptidoleukotriene (LTE4) induced contraction of guinea pig tracheal spirals at 1 X E-7M concentration; type: functional, Trachea; outline: as §1
Cavia porcellus [6] = species: Cavia porcellus; assay: Dissociation constant KB = [antagonist]/(dose ratio -1). KB determined in guinea pig tracheal spirals with LTE4 as agonist.; type: functional, Trachea; outline: as §2
Cavia porcellus [7] = species: Cavia porcellus; assay: In vitro antagonism of 8 nM of peptidoleukotriene (LTE4) induced contraction of guinea pig tracheal spirals at 3.3 X E-7M concentration; type: functional, Trachea; outline: as §1
Cavia porcellus [8] = species: Cavia porcellus; assay: In vitro antagonism of 8 nM of peptidoleukotriene (LTE4) induced contraction of guinea pig tracheal spirals at 0.033 X E-7M concentration; type: functional, Trachea; outline: as §1

CCCCC(CC)C(=O)Nc1ccc2ccn(Cc3ccc(C(=O)O)cc3Cl)c2c1 (stereo not drawn)
Antagonism (Cavia porcellus [1]): 44%

CCCCC(CC)C(=O)Nc1ccc2ccn(Cc3ccc(C(=O)O)cc3OC)c2c1 (stereo not drawn)
Antagonism (Cavia porcellus [2]): 100% | pKB [3]: 6.6 | Antagonism (Cavia porcellus [4]): 59%

CCCCC(CC)C(=O)Nc1ccc2ccn(Cc3ccc(C(=O)C(C#N)S(=O)(=O)c4ccccc4)cc3OC)c2c1 (stereo not drawn)
Antagonism (Cavia porcellus [5]): 73% | pKB (Cavia porcellus [6]): 8.1

COc1cc(-c2nn[nH]n2)ccc1Cn1ncc2ccc(NC(=O)OC3CCCC3)cc21
Antagonism (Cavia porcellus [5]): 58% | pKB (Cavia porcellus [6]): 7.7 | Antagonism (Cavia porcellus [4]): 100%

CCCCC(CC)C(=O)Nc1ccc2ccn(Cc3ccc(C(=O)NCC(=O)O)cc3OC)c2c1 (stereo not drawn)
Antagonism (Cavia porcellus [1]): 43%

COc1cc(C(=O)NS(=O)(=O)c2ccccc2C)ccc1Cn1ncc2ccc(NC(=O)OC3CCCC3)cc21
pKB (Cavia porcellus [6]): 10.2

CCCCC(CC)C(=O)Nc1ccc2ccn(Cc3ccc(C(=O)NS(=O)(=O)c4ccc([N+](=O)[O-])cc4)cc3OC)c2c1 (stereo not drawn)
pKB (Cavia porcellus [6]): 7.7

CCCCC(CC)C(=O)Nc1ccc2ccn(Cc3ccc(-c4nn[nH]n4)cc3OC)c2c1 (stereo not drawn)
Antagonism (Cavia porcellus [7]): 31% | pKB [3]: 6.6 | Antagonism (Cavia porcellus [4]): 50%

CCCCC(CC)C(=O)Nc1ccc2ccn(Cc3ccc(/C=C/C(=O)O)cc3OC)c2c1 (stereo not drawn)
Antagonism (Cavia porcellus [1]): 31%

CCCCC(CC)C(=O)Nc1ccc2ccn(Cc3ccc(S(=O)(=O)NC(=O)c4ccccc4)cc3)c2c1 (stereo not drawn)
Antagonism (Cavia porcellus [1]): 37%

CCCCC(CC)C(=O)Nc1ccc2ccn(Cc3ccc(C(=O)NS(=O)(=O)c4ccccc4)cc3)c2c1 (stereo not drawn)
Antagonism (Cavia porcellus [5]): 42% | pKB (Cavia porcellus [6]): 6.8

CCCCC(CC)C(=O)Nc1ccc2ccn(Cc3ccc(C(=O)CS(=O)(=O)c4ccccc4)cc3OC)c2c1 (stereo not drawn)
Antagonism (Cavia porcellus [4]): 59%

CCCCC(CC)C(=O)Nc1ccc2ccn(Cc3c(OC)cc(C(=O)O)cc3OC)c2c1 (stereo not drawn)
Antagonism (Cavia porcellus [4]): 63%

CCCCC(CC)C(=O)Nc1ccc2ccn(Cc3ccc(C(=O)O)cc3OCCCC#N)c2c1 (stereo not drawn)
Antagonism (Cavia porcellus [2]): 33% | Antagonism (Cavia porcellus [1]): 84%

CCCCC(CC)C(=O)Nc1ccc2ccn(Cc3ccc(C(=O)NS(=O)(=O)c4ccccc4C)cc3OC)c2c1 (stereo not drawn)
pKB (Cavia porcellus [6]): 8.9

CCCCOC(=O)Nc1ccc2ccn(Cc3ccc(-c4nn[nH]n4)cc3OC)c2c1
pKB (Cavia porcellus [6]): 7.2 | Antagonism (Cavia porcellus [4]): 68%

CCCCC(CC)C(=O)Nc1ccc2ccn(Cc3ccc(C(=O)O)cc3OCCCc3nnn[nH]3)c2c1 (stereo not drawn)
Antagonism (Cavia porcellus [4]): 32%

CCCCC(CC)C(=O)Nc1ccc2ccn(Cc3cccc(C(=O)O)c3)c2c1 (stereo not drawn)
Antagonism (Cavia porcellus [1]): 31%

COc1cc(C(=O)N(C)S(=O)(=O)c2ccccc2)ccc1Cn1ccc2ccc(NC(=O)CC3CCCC3)cc21
Antagonism (Cavia porcellus [5]): 42%

COc1cc(C(=O)NS(=O)(=O)c2ccccc2N)ccc1Cn1ccc2ccc(NC(=O)CC3CCCC3)cc21
pKB (Cavia porcellus [6]): 9.9

CCCCC(CC)C(=O)Nc1ccc2ccn(Cc3ccc(C(=O)NS(=O)(=O)Cc4ccccc4)cc3OC)c2c1 (stereo not drawn)
Antagonism (Cavia porcellus [1]): 89%

CCCCC(CC)C(=O)Nc1ccc2ccn(Cc3cccc(C(=O)O)c3OC)c2c1 (stereo not drawn)
Antagonism (Cavia porcellus [1]): 38%

CCCCC(CC)C(=O)Nc1ccc2ccn(Cc3ccc(C(=O)NS(C)(=O)=O)cc3OC)c2c1 (stereo not drawn)
Antagonism (Cavia porcellus [4]): 100% and 60%

CCCCC(CC)C(=O)Nc1ccc2ccn(Cc3ccc(C(=O)NS(=O)(=O)C(C)C)cc3OC)c2c1 (stereo not drawn)
Antagonism (Cavia porcellus [4]): 47%

COc1cc(C(=O)O)ccc1Cn1ccc2ccc(NC(=O)CC3CCCC3)cc21
Antagonism (Cavia porcellus [5]): 34%

CCCCC(CC)C(=O)Nc1ccc2ccn(Cc3ccc(C(=O)NS(=O)(=O)c4ccc(Cl)cc4)cc3OC)c2c1 (stereo not drawn)
pKB (Cavia porcellus [6]): 7.8

COc1cc(C(=O)NS(=O)(=O)c2cc(C)ccc2C)ccc1Cn1ccc2ccc(NC(=O)CC3CCCC3)cc21
pKB (Cavia porcellus [6]): 8.4

CCCCC(CC)C(=O)Nc1ccc2cnn(Cc3ccc(-c4nn[nH]n4)cc3OC)c2c1 (stereo not drawn)
pKB (Cavia porcellus [6]): 7.1 | Antagonism (Cavia porcellus [4]): 100%

CCCCC(CC)C(=O)Nc1ccc2ccn(Cc3ccc(C(=O)O)c(OC)c3)c2c1 (stereo not drawn)
Antagonism (Cavia porcellus [4]): 15%

COc1cc(C(=O)NS(=O)(=O)c2ccccc2Cl)ccc1Cn1ccc2ccc(NC(=O)CC3CCCC3)cc21
pKB (Cavia porcellus [6]): 9.8

CCCCC(CC)C(=O)Nc1ccc2ccn(Cc3ccc(C(=O)Nc4ccccc4C(=O)O)cc3OC)c2c1 (stereo not drawn)
Antagonism (Cavia porcellus [1]): 34%

COc1cc(C(=O)NS(=O)(=O)c2ccccc2OC)ccc1Cn1ccc2ccc(NC(=O)CC3CCCC3)cc21
pKB (Cavia porcellus [6]): 9.7

CCCCC(CC)C(=O)Nc1ccc2ccn(Cc3ccc(C(=O)Nc4nn[nH]n4)cc3OC)c2c1 (stereo not drawn)
Antagonism (Cavia porcellus [1]): 62% | Antagonism (Cavia porcellus [4]): 20%

CCCCC(CC)C(=O)Nc1ccc2ccn(Cc3ccc(C(=O)O)cc3C)c2c1 (stereo not drawn)
Antagonism (Cavia porcellus [2]): 21% | Antagonism (Cavia porcellus [1]): 91%

CCCCC(CC)C(=O)Nc1ccc2ccn(Cc3ccc(S(=O)(=O)O)cc3)c2c1 (stereo not drawn)
Antagonism (Cavia porcellus [1]): 48%

CCCCC(CC)C(=O)Nc1ccc2ccn(Cc3ccc(C(=O)O)cc3F)c2c1 (stereo not drawn)
Antagonism (Cavia porcellus [1]): 86%

COc1ccc(OC)c(S(=O)(=O)NC(=O)c2ccc(Cn3ccc4ccc(NC(=O)CC5CCCC5)cc43)c(OC)c2)c1
pKB (Cavia porcellus [6]): 9.1

CCCCC(CC)C(=O)Nc1ccc2ccn(Cc3ccc(OC)c(C(=O)O)c3)c2c1 (stereo not drawn)
Antagonism (Cavia porcellus [1]): 28%

COc1cc(-c2nn[nH]n2)ccc1Cn1ccc2ccc(NC(=O)CC3CCCC3)cc21
Antagonism (Cavia porcellus [7]): 79% | Antagonism (Cavia porcellus [5]): 42% | Antagonism (Cavia porcellus [4]): 100%

CCCCC(CC)C(=O)Nc1ccc2ccn(Cc3c(OC)cc(C(=O)NS(=O)(=O)c4ccccc4)cc3OC)c2c1 (stereo not drawn)
Antagonism (Cavia porcellus [5]): 72% | pKB (Cavia porcellus [6]): 8

COc1cc(C(=O)NS(=O)(=O)c2ccccn2)ccc1Cn1ccc2ccc(NC(=O)CC3CCCC3)cc21
pKB (Cavia porcellus [6]): 8.9

COc1cc(C(=O)NS(=O)(=O)c2ccccc2C)ccc1Cn1ncc2ccc(NC(=O)CC3CCCC3)cc21
pKB (Cavia porcellus [6]): 10.9

CCCCC(CC)C(=O)Nc1ccc2ccn(Cc3ccc(C(=O)NS(=O)(=O)c4ccc(F)cc4)cc3OC)c2c1 (stereo not drawn)
pKB (Cavia porcellus [6]): 7.7

CCCCC(CC)C(=O)Nc1ccc2ccn(Cc3ccc(C(=O)NS(=O)(=O)c4ccc(C)cc4)cc3OC)c2c1 (stereo not drawn)
pKB (Cavia porcellus [6]): 8.4

CCCCC(CC)C(=O)Nc1ccc2ccn(Cc3ccc(C(=O)NO)cc3OC)c2c1 (stereo not drawn)
Antagonism (Cavia porcellus [1]): 38%

CCCCOC(=O)Nc1ccc2cnn(Cc3ccc(-c4nn[nH]n4)cc3OC)c2c1
Antagonism (Cavia porcellus [7]): 55% | pKB (Cavia porcellus [6]): 7.1

CCCCC(CC)C(=O)Nc1ccc2ccn(Cc3ccc(C(=O)N[S+]([O-])c4ccccc4)cc3OC)c2c1 (stereo not drawn)
Antagonism (Cavia porcellus [2]): 34%

COc1cc(C(=O)NS(=O)(=O)c2ccc3ccccc3c2)ccc1Cn1ccc2ccc(NC(=O)CC3CCCC3)cc21
pKB (Cavia porcellus [6]): 8.3

CCCCOc1cc(C(=O)O)ccc1Cn1ccc2ccc(NC(=O)C(CC)CCCC)cc21 (stereo not drawn)
Antagonism (Cavia porcellus [2]): 44% | Antagonism (Cavia porcellus [1]): 83%

COc1cc(-c2nn[nH]n2)ccc1Cn1ccc2ccc(NC(=O)OC3CCCC3)cc21
pKB (Cavia porcellus [6]): 7.6 | Antagonism (Cavia porcellus [4]): 62%

CCCCC(CC)C(=O)Nc1ccc2ccn(Cc3ccc(C(=O)NS(=O)(=O)c4ccc(OC)cc4)cc3OC)c2c1 (stereo not drawn)
pKB (Cavia porcellus [6]): 7.4

COc1cc(C(=O)NS(=O)(=O)c2c(C)cccc2Cl)ccc1Cn1ccc2ccc(NC(=O)CC3CCCC3)cc21
pKB (Cavia porcellus [6]): 8.8

CCC(C(=O)Nc1ccc2cnn(Cc3ccc(C(=O)NS(=O)(=O)c4ccccc4)cc3OC)c2c1)c1ccccc1 (stereo not drawn)
Antagonism (Cavia porcellus [8]): 43%

CCCCC(CC)C(=O)Nc1ccc2ccn(Cc3ccc(C(=O)NS(=O)(=O)c4ccccc4)c(OC)c3)c2c1 (stereo not drawn)
Antagonism (Cavia porcellus [5]): 52%

CCCCC(CC)C(=O)Nc1ccc2ccn(Cc3ccc(C(=O)O)cc3)c2c1 (stereo not drawn)
Antagonism (Cavia porcellus [1]): 44%

CCCCCC(=O)Nc1ccc2ccn(Cc3ccc(-c4nn[nH]n4)cc3OC)c2c1
Antagonism (Cavia porcellus [2]): 86% | Antagonism (Cavia porcellus [4]): 32%

CCCCC(CC)C(=O)Nc1ccc2ccn(Cc3ccc(C(=O)O)c(Br)c3)c2c1 (stereo not drawn)
Antagonism (Cavia porcellus [2]): 33%

COc1cc(C(=O)NS(=O)(=O)c2cccs2)ccc1Cn1ccc2ccc(NC(=O)CC3CCCC3)cc21
pKB (Cavia porcellus [6]): 9.6

From ChEMBL document CHEMBL1125170, “A novel series of selective leukotriene antagonists: exploration and optimization of the acidic region in 1,6-disubstituted indoles and indazoles” (1990)
